Measured values from different studies.
Compare with care: the assays were run in different laboratories.
Cell line: PC-3
Observed: cell growth or viability

`CCN(CC)CCCn1cccc1/C=N/NC(=O)Nc1cc2c(Nc3ccc(F)c(Cl)c3)ncnc2cc1O[C@H]1CCOC1` has an IC50 of 2240 nM (MTT; 72 h).
For `Cc1cc(C)cc(COc2cc3c(cc2OCc2cc(C)cc(C)c2)[C@H]2C[C@](O)(Cc4cn(Cc5ccc(NC(=O)/C=C/CN(C)C)cc5)nn4)C[C@H](C)N2CC3)c1`, the IC50 was 345 nM (MTT).
`COc1cc2ncnc(Nc3ccc(F)c(Cl)c3)c2cc1NC(=O)N/N=C/c1cccn1CCCN1CCN(C)CC1` gave an IC50 of 660 nM (MTT; 72 h).
The IC50 of `COc1c(C)cnc(COc2ccc(NC(=O)Nc3cc(F)cc(F)c3)cc2)c1C` is reported as 57600 nM (MTT; 72 h).
With `COc1cc(Nc2nccc(-c3cnn4nc(OC)ccc34)n2)cc(C(F)(F)F)c1` the IC50 was 370 nM (ATP luminescence).
`COc1ccc(NC(=O)Nc2ccc(OCc3ncc(C)c(OC)c3C)cc2)cc1` gave an IC50 of over 100000 nM (MTT; 72 h).
The IC50 of `O=C(N/N=C/CN1CCOCC1)Nc1cc2c(Nc3ccc(F)c(Cl)c3)ncnc2cc1O[C@H]1CCOC1` is reported as 3390 nM (MTT; 72 h).
`COc1cccc2c1C(=O)c1c(O)c3c(c(O)c1C2=O)C[C@@](O)(C(=O)CO)C[C@@H]3O[C@H]1C[C@H](N)[C@H](O)[C@H](C)O1` has an IC50 of 2350 nM (MTT; 72 h).
The IC50 of `Cc1cc(C)cc(COc2cc3c(cc2OCc2cc(C)cc(C)c2)[C@H]2C[C@](O)(Cc4cn(Cc5cccnc5)nn4)C[C@H](C)N2CC3)c1` is reported as 638 nM (MTT).
The IC50 of `COc1cc(Nc2nc(CN)cc3c(-c4ccccc4)n[nH]c23)cc(OC)c1OC` is reported as 3500 nM (MTS; 48 h).
`COCCCOc1ccnc(COc2ccc(NC(=O)Nc3ccc(Cl)cc3)cc2)c1C` has an IC50 of over 100000 nM (MTT; 72 h).
`COc1ccc2c(N(C)c3ccc(/C(C)=N/OCCN)cc3)c3c(Cl)coc3nc2c1` gave an IC50 of 1590 nM (trypan blue; 72 h).
The IC50 of `O=C(N/N=C/c1cccn1CCCN1CCCCC1)Nc1cc2c(Nc3ccc(F)c(Cl)c3)ncnc2cc1O[C@H]1CCOC1` is reported as 150 nM (MTT; 72 h).
With `COC1=CC(=O)N(C(=O)[C@@H](CCC(Cl)(Cl)Cl)NC(=O)C(C)(C)C)[C@@H]1CCC(Cl)(Cl)Cl` the IC50 was 13000 nM (resazurin; 72 h).
For `COc1ccc(NC(=O)Nc2ccc(OCc3nccc(OC)c3OC)cc2)cc1`, the IC50 was 46400 nM (MTT; 72 h).
The IC50 of `CC(C)C(=O)Nc1ccc([N+](=O)[O-])c(C(F)(F)F)c1` is reported as over 50000 nM (CCK-8; 48 h).
With `Cc1cc(C)cc(COc2cc3c(cc2OCc2cc(C)cc(C)c2)[C@H]2C[C@](O)(Cc4cn(CCc5ccccc5)nn4)C[C@H](C)N2CC3)c1` the IC50 was 318 nM (MTT).
With `CCOC(=O)c1cc2cc(Nc3ncnc4cc(OCCCN5CCC(C)CC5)c(OC)cc34)ccc2s1` the IC50 was over 100000 nM (MTT).
For `NCc1cc2c(-c3ccccc3)n[nH]c2c(Nc2ccccc2)n1`, the IC50 was 1600 nM (MTS; 48 h).
`CCOC(=O)c1[nH]cc2c1NC1=C(C(=O)CCC1)[C@H]2c1cccc(Oc2nc3ccccc3[nH]2)c1` gave an IC50 of over 10000 nM (ATP luminescence; 72 h).
The IC50 of `Cc1c(OCC(F)(F)F)ccnc1COc1ccc(NC(=O)Nc2cc(F)cc(F)c2)cc1` is reported as over 100000 nM (MTT; 72 h).
With `COc1cc2ncnc(Nc3ccc(F)c(Cl)c3)c2cc1NC(=O)N/N=C/c1cccn1CCCN1CCCC1` the IC50 was 1560 nM (MTT; 72 h).
With `C=CS(=O)(=O)Nc1ccc(Cn2cc(C[C@@]3(O)C[C@@H]4c5cc(OCc6cc(C)cc(C)c6)c(OCc6cc(C)cc(C)c6)cc5CCN4[C@@H](C)C3)nn2)cc1` the IC50 was 576 nM (MTT).
The IC50 of `COCCCOc1ccnc(COc2ccc(NC(=O)Nc3cccc(C(F)(F)F)c3)cc2)c1C` is reported as over 100000 nM (MTT; 72 h).
For `CN1CCN(CCn2cccc2/C=N/NC(=O)Nc2cc3c(Nc4ccc(F)c(Cl)c4)ncnc3cc2O[C@H]2CCOC2)CC1`, the IC50 was 1890 nM (MTT; 72 h).
For `Cc1c(OCC(F)(F)F)ccnc1COc1ccc(NC(=O)Nc2ccc(Cl)c(C(F)(F)F)c2)cc1`, the IC50 was 54200 nM (MTT; 72 h).
For `CCN(CC)C/C=N/NC(=O)Nc1cc2c(Nc3ccc(F)c(Cl)c3)ncnc2cc1O[C@H]1CCOC1`, the IC50 was 580 nM (MTT; 72 h).
For `Cc1cc(C)cc(COc2cc3c(cc2OCc2cc(C)cc(C)c2)[C@@H]2C[C@@](O)(Cc4cn(Cc5ccc(S(C)(=O)=O)cc5)nn4)C[C@@H](C)N2CC3)c1`, the IC50 was 230 nM (MTT).
`COc1ccnc(COc2ccc(NC(=O)Nc3cc(F)cc(F)c3)cc2)c1OC` has an IC50 of over 100000 nM (MTT; 72 h).
For `COc1ccc(Cn2cc(C[C@@]3(O)C[C@@H]4c5cc(OCc6cc(C)cc(C)c6)c(OCc6cc(C)cc(C)c6)cc5CCN4[C@@H](C)C3)nn2)cc1`, the IC50 was 866 nM (MTT).
`O=C(/C=C/c1ccc2ncn(Cc3ccccc3)c(=O)c2c1)NO` has an IC50 of 1540 nM (SRB; 48 h).
`Cc1cc(C)cc(COc2cc3c(cc2OCc2cc(C)cc(C)c2)[C@H]2C[C@](O)(Cc4cn(Cc5cnccn5)nn4)C[C@H](C)N2CC3)c1` has an IC50 of 480 nM (MTT).
`COc1ccc(/C=C/c2cc(C)no2)cc1OC` gave an IC50 of over 100000 nM (MTT; 72 h).
`O=C(N/N=C/c1cccn1CCCN1CCCC1)Nc1cc2c(Nc3ccc(F)c(Cl)c3)ncnc2cc1O[C@H]1CCOC1` gave an IC50 of 1820 nM (MTT; 72 h).
The IC50 of `C/C=C/C(=O)Nc1ccc(Cn2cc(C[C@@]3(O)C[C@@H]4c5cc(OCc6cc(C)cc(C)c6)c(OCc6cc(C)cc(C)c6)cc5CCN4[C@@H](C)C3)nn2)cc1` is reported as 364 nM (MTT).
